Test results: PMC3660010 (Diabetologia, 2012)
Positions count from the first letter of the chain named. In names and notes the source's numbering stands. Entries after “also recorded” stand apart in the source; their conditions may differ. Ends that are not written are not given here.

Columns and labels:
hIAPP fibrils = test: Transmission electron microscopy of hIAPP fibrils; format: biochemical, human; conditions: 37°C, 20 h; for hIAPP fibrils by TEM in the presence of protein: hIAPP 25 μmol/l with 0.5 μmol/l protein
[1] = tested on: INS 832/13 insulinoma cells; test: MTT assay, hIAPP overexpression-induced cytotoxicity; format: cell-based, rat; conditions: 48 h; for effect on hIAPP overexpression-induced cytotoxicity (MTT), 400 nmol/l protein: adenovirus prepro-hIAPP-GFP MOI 100, 400 nmol/l protein in media
Summary of the method: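 INS 832/13 rat insulinoma cells (RPMI 1640, 11.1 mmol/l glucose, 10% FBS, 37°C, 5% CO2) transduced with adenovirus encoding prepro-hIAPP-GFP at MOI 100; GFP and prepro-rIAPP-GFP viruses as controls. Recombinant NEP or NEPx (4, 40, 400 nmol/l) or transferrin (400 nmol/l) added to media. After 48 h, MTT 4 h at 37°C, acidic isopropanol, A570; viability as % of vehicle control.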

[2] = tested on: INS 832/13 insulinoma cells; test: MTT assay, synthetic hIAPP-induced cytotoxicity; format: cell-based, rat; conditions: 48 h; for viable cells relative to vehicle control cells (MTT), peptide alone: 20 μmol/l synthetic peptide, INS 832/13, mean ± SEM
Summary of the method: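 INS 832/13 cells were exposed to 20 μmol/l synthetic hIAPP plus 4, 40 or 400 nmol/l recombinant NEP or NEPx for 48 h, with vehicle (0.8% DMSO in media), 20 μmol/l rIAPP and 400 nmol/l transferrin controls. MTT added 1:10 from 5 mg/ml stock, 4 h at 37°C, HCl/isopropanol, A570. Viability as % of vehicle; mean ± SEM, n = 3 to 9, one-way ANOVA with Dunnett's test.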

NEP [3] = molecular target: T1, NEP (Homo sapiens, UniProt P08473); test: Cleavage of peptide by neprilysin, reverse phase HPLC and mass spectrometry; format: biochemical; conditions: 37°C
Summary of the method: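 Purified His-tagged recombinant human NEP (CHO-S-expressed, nickel-affinity and anion-exchange purified), 400 nmol/l, incubated with 20 μmol/l hIAPP (from 2.5 mmol/l DMSO stock) in 20 mmol/l MES, pH 6.5, 37°C for 60 min, with or without phosphoramidon; catalytically compromised E585V mutant run in parallel. Stopped with TFA to 0.5%, reverse-phase HPLC on C4 column; products collected manually for mass spectral identification.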

NEP [4] = molecular target: T1, NEP; test: Fluorogenic assay of NEP activity, inhibition by phosphoramidon; format: biochemical
NEP^E585V mutant (NEPx) = NEP^E585V mutant (NEPx) (Homo sapiens, UniProt P08473, E585V); test: Fluorogenic assay of NEPx activity, inhibition by phosphoramidon; format: biochemical; conditions: GAAF-4-MNA as substrate
[5] = tested on: INS 832/13 insulinoma cells; test: Cleaved caspase-3 Western blot, synthetic hIAPP-induced apoptosis; format: cell-based, rat; conditions: 20 μmol/l synthetic peptide, 24 h
NEPx = NEPx (Homo sapiens, UniProt P08473, E585V); test: Cleavage of hIAPP by catalytically compromised NEPx, reverse phase HPLC; format: biochemical; conditions: 20 μmol/l hIAPP, 400 nmol/l NEPx, 37°C, 1 h
Summary of the method: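 Enzyme: recombinant human NEP ectodomain E585V mutant, expressed in CHO-S cells as a His-tagged growth hormone fusion. Purified by nickel affinity, PreScission removal of growth hormone, and MonoQ anion exchange. 20 μmol/l hIAPP incubated with the enzyme in 20 mmol/l MES, pH 6.5, at 37°C. Stopped with TFA to 0.5%. Reverse-phase HPLC on a C4 column.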

neprilysin (NEP) = test: 400 nmol/l recombinant NEP in 20 mmol/l MES buffer, pH 6.5; conditions: human, 37°C, up to 60 min
NEP [6] = conditions: cited from earlier work
[7] = Fluorogenic assay of NEP activity with GAAF-4-MNA as substrate; format: biochemical; conditions: 100 μmol/l GAAF-4-MNA, 20 mmol/l MES pH 6.5, 37°C
[8] = 20 μmol/l synthetic hIAPP, mean ± SEM, n = 3 to 9

T1 sequence (P08473 52-750 limits assumed): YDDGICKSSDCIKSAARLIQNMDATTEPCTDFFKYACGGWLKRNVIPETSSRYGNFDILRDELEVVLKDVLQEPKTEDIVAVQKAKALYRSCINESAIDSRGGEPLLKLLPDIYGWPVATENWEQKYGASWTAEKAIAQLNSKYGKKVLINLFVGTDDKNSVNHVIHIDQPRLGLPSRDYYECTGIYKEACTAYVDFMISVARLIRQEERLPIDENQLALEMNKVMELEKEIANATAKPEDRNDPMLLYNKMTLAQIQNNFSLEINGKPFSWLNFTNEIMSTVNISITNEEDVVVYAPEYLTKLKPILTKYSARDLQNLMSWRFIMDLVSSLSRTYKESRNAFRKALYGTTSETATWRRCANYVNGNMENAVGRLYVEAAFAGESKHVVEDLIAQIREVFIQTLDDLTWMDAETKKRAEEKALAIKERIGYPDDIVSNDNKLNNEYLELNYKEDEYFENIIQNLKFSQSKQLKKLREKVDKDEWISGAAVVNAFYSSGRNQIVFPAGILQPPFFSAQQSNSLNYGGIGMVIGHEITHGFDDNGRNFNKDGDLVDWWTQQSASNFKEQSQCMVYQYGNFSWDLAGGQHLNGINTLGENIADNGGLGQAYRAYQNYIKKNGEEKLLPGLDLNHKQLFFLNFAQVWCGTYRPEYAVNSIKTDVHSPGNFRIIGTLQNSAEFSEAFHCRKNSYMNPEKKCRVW

Molecule: TF: transferrin used as protein control [reference compound]
- hIAPP fibrils by TEM in the presence of protein (hIAPP fibrils): fibrils were observed
- effect on hIAPP overexpression-induced cytotoxicity (MTT), 400 nmol/l protein [1]: had no effect
- viable cells (MTT) with hIAPP in the presence of 400 nmol/l protein [2, 8]: did not protect

Molecule: ILSSTNVGSNTY-NH2
- further cleavage of the product by NEP (NEP [3]; product of hIAPP (20 μmol/l) with 400 nmol/l NEP, initially increased with time, then decreased (HPLC)): appeared to be further cleaved

Molecule: CC(C)C[C@H](NP(=O)(O)O[C@@H]1O[C@@H](C)[C@H](O)[C@@H](O)[C@H]1O)C(=O)N[C@@H](Cc1c[nH]c2ccccc12)C(=O)O [phosphoramidon]
- activity of NEP in the presence of phosphoramidon (NEP [4]; GAAF-4-MNA as substrate): undetectable levels
- inhibition at 50 µM (NEP [4]; read-out: inhibition of NEP activity): > 99%
- effect of NEP inhibitor on hIAPP cleavage by NEP (NEP [3]; 20 μmol/l hIAPP, 400 nmol/l NEP, 60 min, HPLC): blocked
- activity of NEPx in the presence of phosphoramidon (NEP^E585V mutant (NEPx)): undetectable levels

Molecule: rIAPP: synthetic rodent islet amyloid polypeptide, non-aggregating control [reference compound]
- viable cells relative to vehicle control cells (MTT), peptide alone ([2]; n = 3 to 9): did not cause significant cytotoxicity
- induction of apoptosis (increase in cleaved caspase-3), peptide alone [5]: but not rIAPP, induced apoptosis

Molecule: CC[C@H](C)[C@H](NC(=O)[C@H](C)NC(=O)CNC(=O)[C@H](Cc1ccccc1)NC(=O)[C@H](CC(N)=O)NC(=O)[C@H](CC(N)=O)NC(=O)[C@H](CO)NC(=O)[C@H](CO)NC(=O)[C@H](Cc1c[nH]cn1)NC(=O)[C@@H](NC(=O)[C@H](CC(C)C)NC(=O)[C@H](Cc1ccccc1)NC(=O)[C@H](CC(N)=O)NC(=O)[C@H](C)NC(=O)[C@H](CC(C)C)NC(=O)[C@H](CCCNC(=N)N)NC(=O)[C@H](CCC(N)=O)NC(=O)[C@@H](NC(=O)[C@H](C)NC(=O)[C@@H]1CSSC[C@H](NC(=O)[C@@H](N)CCCCN)C(=O)N[C@@H](CC(N)=O)C(=O)N[C@@H]([C@@H](C)O)C(=O)N[C@@H](C)C(=O)N[C@@H]([C@@H](C)O)C(=O)N1)[C@@H](C)O)C(C)C)C(=O)N[C@@H](CC(C)C)C(=O)N[C@@H](CO)C(=O)N[C@@H](CO)C(=O)N[C@H](C(=O)N[C@@H](CC(N)=O)C(=O)N[C@H](C(=O)NCC(=O)N[C@@H](CO)C(=O)N[C@@H](CC(N)=O)C(=O)N[C@H](C(=O)N[C@@H](Cc1ccc(O)cc1)C(N)=O)[C@@H](C)O)C(C)C)[C@@H](C)O [hIAPP, IAPP (1–37, disulfide bridge 2–7, amide), reference compound]
- hIAPP fibrils by TEM, untreated hIAPP (CTRL) (hIAPP fibrils; hIAPP 25 μmol/l with buffer): fibrils were observed
- viable cells relative to vehicle control cells (MTT), peptide alone ([2]; n = 3 to 9): 15.6 ± 3.5%
- cleavage of hIAPP by NEPx (NEPx): no cleavage
- induction of apoptosis (increase in cleaved caspase-3), peptide alone [5]: induced apoptosis

Molecule: IAPP (1–37, disulfide bridge 2–7, amide)
- cleaved bond (neprilysin (NEP)): Arg11-Leu12, major; also recorded: Leu12-Ala13, major
- not cleaved (NEP [6]): concluded that NEP did not cleave hIAPP

B1: NEPx: catalytically compromised NEP^E585V mutant ectodomain, about 80% pure (protein, UniProt P08473 52-750, looked up, variant E585V)
extracellular domain: YDDGICKSSDCIKSAARLIQNMDATTEPCTDFFKYACGGWLKRNVIPETSSRYGNFDILRDELEVVLKDVLQEPKTEDIVAVQKAKALYRSCINESAIDSRGGEPLLKLLPDIYGWPVATENWEQKYGASWTAEKAIAQLNSKYGKKVLINLFVGTDDKNSVNHVIHIDQPRLGLPSRDYYECTGIYKEACTAYVDFMISVARLIRQEERLPIDENQLALEMNKVMELEKEIANATAKPEDRNDPMLLYNKMTLAQIQNNFSLEINGKPFSWLNFTNEIMSTVNISITNEEDVVVYAPEYLTKLKPILTKYSARDLQNLMSWRFIMDLVSSLSRTYKESRNAFRKALYGTTSETATWRRCANYVNGNMENAVGRLYVEAAFAGESKHVVEDLIAQIREVFIQTLDDLTWMDAETKKRAEEKALAIKERIGYPDDIVSNDNKLNNEYLELNYKEDEYFENIIQNLKFSQSKQLKKLREKVDKDEWISGAAVVNAFYSSGRNQIVFPAGILQPPFFSAQQSNSLNYGGIGMVIGHVITHGFDDNGRNFNKDGDLVDWWTQQSASNFKEQSQCMVYQYGNFSWDLAGGQHLNGINTLGENIADNGGLGQAYRAYQNYIKKNGEEKLLPGLDLNHKQLFFLNFAQVWCGTYRPEYAVNSIKTDVHSPGNFRIIGTLQNSAEFSEAFHCRKNSYMNPEKKCRVW
modifications: extracellular domain
- hIAPP fibrils by TEM in the presence of protein (hIAPP fibrils): fibrils were observed
- NEP activity abolished by the E585V mutation [7]: greater than 98%
- activity relative to wild-type NEP activity ([7]; fluorescence ex 340/em 425 nm): ~ 1.7%
- effect on hIAPP overexpression-induced cytotoxicity (MTT), NEPx ([1]; adenovirus prepro-hIAPP-GFP MOI 100, 4, 40 or 400 nmol/l NEPx): had no effect
- viable cells (MTT) with hIAPP in the presence of 400 nmol/l protein [2, 8]: 58.4 ± 9.3%

B2: NEP: recombinant ectodomain of human neprilysin expressed in CHO-S cells (protein, UniProt P08473 52-750, looked up)
extracellular domain: B1 extracellular domain with V534E
modifications: extracellular domain
- hIAPP fibrils by TEM in the presence of protein (hIAPP fibrils): fibrils were not seen
- effect on hIAPP overexpression-induced cytotoxicity (MTT), 400 nmol/l protein [1]: reduced this hIAPP induced cytotoxicity
- effect on hIAPP overexpression-induced cytotoxicity (MTT), lower concentrations of NEP ([1]; adenovirus prepro-hIAPP-GFP MOI 100, 4 or 40 nmol/l): had no effect
- viable cells (MTT) with hIAPP in the presence of 4 nmol/l protein ([2]; 20 μmol/l synthetic hIAPP, 4 nmol/l protein, not statistically significant): 39.4 ± 15.3%
- viable cells (MTT) with hIAPP in the presence of 40 nmol/l protein ([2]; 20 μmol/l synthetic hIAPP, 40 nmol/l protein, mean ± SEM, n = 3 to 9): 92.9 ± 9.5%
- viable cells (MTT) with hIAPP in the presence of 400 nmol/l protein [2, 8]: 84.5 ± 7.3%
